In ChEMBL document CHEMBL1153722, “Design, synthesis, and characterization of peptide-based rab geranylgeranyl transferase inhibitors” (J Med Chem, 2009) one finds inhibition data, which are given here for 54 compounds.

Peptide text beside a SMILES is read from it. * marks the point of attachment. Hydrocinnamoyl = O=C(CCc1ccccc1)*; pNA = O=[N+]([O-])c1ccc(N*)cc1; Undecanoyl = CCCCCCCCCCC(=O)*; Morpholide = C1CN(*)CCO1; NHBn = c1ccc(CN*)cc1; NHPh = c1ccc(N*)cc1

The species named for the assay is Rattus norvegicus. Put plainly: Inhibition of rat recombinant Rab geranylgeranyltransferase at 100 uM in presence of canine Rab7 and rat REP1 NBD-FPP based continuous fluorimetric assay. The method in brief:
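Continuous fluorometric assay in 96/384-well format: 3 μM Rab7, 3 μM REP1, 9 μM NBD-FPP and 400 nM RabGGTase, with or without inhibitor. […] IC50 was calculated from three independent measurements.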
In the case of `CCCCCCCCCCCCCC(=O)N[C@@H](Cc1ccc(O)cc1)C(=O)N[C@@H](Cc1ccc(O)cc1)C(=O)N[C@@H](Cc1ccc(O)cc1)C(=O)NC1CCCCC1`, the inhibition (commonly the drop in the measured response relative to a control, in per cent) was 93%.
The value for `CC(C)CCNC(=O)[C@H](Cc1ccccc1)NC(=O)[C@H](CC(C)C)NC(=O)[C@@H]1CCCN1C(=O)/C=C/c1ccccc1` was 104%; that for `CC(C)C[C@H](NC(=O)[C@H](COC(C)(C)C)NC(=O)[C@H](Cc1ccccc1)NC(=O)CCc1ccccc1)C(=O)OCCCl` was 109%.
For the compound `NC(=O)CC[C@H](NC(=O)[C@H](Cc1ccccc1)NC(=O)CNC(=O)CCc1ccccc1)C(=O)Nc1ccccc1` (Hydrocinnamoyl-Gly-Phe-Gln-NHPh), the inhibition was found to be 80%.
The value for `CC[C@H](C)[C@H](NC(=O)c1ccc(-c2ccccc2)cc1)C(=O)N[C@@H](C(=O)N[C@@H](CCC(N)=O)C(=O)N1CCCCC1)C(C)C` was 100%.
For `CON(C)C(=O)[C@H](Cc1ccc(O)cc1)NC(=O)CNC(=O)[C@H](Cc1ccc(O)cc1)NC(=O)c1ccc(F)cc1`, the inhibition was 84%.
Regarding `COc1ccc(C[C@@H](C(=O)N(C)[C@@H](Cc2ccccc2)C(=O)O)N(C)C(=O)[C@@H](Cc2ccc(O)cc2)NC(=O)CCc2ccccc2)cc1`, the inhibition was found to be 46%.
In the case of `COC(=O)[C@H](CCC(N)=O)NC(=O)[C@H](NC(=O)[C@H]1CCCN1C(=O)c1ccc([N+](=O)[O-])c(NC(C)=O)c1)C(C)C`, the inhibition came to 98%.
`O=C(CNC(=O)[C@H](Cc1ccc(O)cc1)NC(=O)c1ccc(F)cc1)N[C@@H](Cc1ccc(O)cc1)C(=O)Nc1ccc(F)cc1F`: the inhibition worked out at 98%.
`CCCCCCCCCCC(=O)N[C@@H](Cc1ccc(O)cc1)C(=O)N[C@@H](Cc1cnc[nH]1)C(=O)N[C@@H](Cc1ccc(O)cc1)C(=O)NCCCn1ccnc1`: the inhibition came to 32%.
Turning to `CCCCCCCCCCCOc1ccc(C(=O)N[C@@H](Cc2ccc(O)cc2)C(=O)N[C@@H](Cc2ccc(O)cc2)C(=O)N[C@@H](Cc2ccc(O)cc2)C(=O)NCCCn2ccnc2)cc1`, the inhibition came out at 48%.
As for `CCCCCCCCCCCOc1ccc(C(=O)N[C@@H](Cc2ccc(O)cc2)C(=O)N[C@@H](Cc2ccc(O)cc2)C(=O)N[C@@H](Cc2ccc(O)cc2)C(=O)OC)cc1`, the inhibition turned out to be 102%.
For the compound `CCCCCCCCCCOc1ccc(C(=O)N[C@@H](Cc2c[nH]c3ccccc23)C(=O)N[C@@H](Cc2c[nH]cn2)C(=O)N[C@@H](Cc2c[nH]cn2)C(=O)OC)cc1`, the inhibition is 56%.
In the case of `NC(=O)CC[C@H](NC(=O)[C@H](Cc1ccccc1)NC(=O)[C@H](CO)NC(=O)CCc1ccccc1)C(=O)NCc1ccccc1` (Hydrocinnamoyl-Ser-Phe-Gln-NHBn), the inhibition came to 87%.
As to `CCCCCCCCCCC(=O)N[C@@H](Cc1ccc(O)cc1)C(=O)N[C@@H](Cc1c[nH]cn1)C(=O)N[C@@H](Cc1c[nH]cn1)C(=O)OC` (Undecanoyl-Tyr-His-His-OMe), the inhibition was 32%.
Take `O=C(/C=C/c1ccc(F)cc1)N[C@@H](CO)C(=O)N[C@@H](Cc1ccccc1)C(=O)N[C@@H](CO)C(=O)N1CCOCC1`: the inhibition was determined as 75%.
In the case of `O=C(N[C@@H](CO)C(=O)N[C@@H](Cc1ccccc1)C(=O)N[C@@H](CO)C(=O)Nc1ccc(N2CCOCC2)cc1)C(Br)C(Br)c1ccc(F)cc1` (some centres undefined), the inhibition came out at 70%.
On to `CCCCCCCCCCC(=O)N[C@@H](Cc1c[nH]cn1)C(=O)N[C@@H](Cc1c[nH]cn1)C(=O)N[C@@H](CO)C(=O)NOC(C)(C)C`, for which the inhibition was 52%.
As for `O=C(CCc1ccccc1)N[C@@H](CO)C(=O)NCC(=O)N[C@@H](CO)C(=O)N1CCOCC1` (Hydrocinnamoyl-Ser-Gly-Ser-Morpholide), the inhibition is 83%.
With `O=C(CNC(=O)c1csc(-c2ccccc2)n1)N[C@@H](Cc1ccccc1)C(=O)N[C@@H](Cc1c[nH]cn1)C(=O)O`, the inhibition was 70%.
On to `O=C(CCc1ccccc1)N[C@@H](CO)C(=O)N[C@@H](Cc1ccccc1)C(=O)N[C@@H](CO)C(=O)N1CCOCC1` (Hydrocinnamoyl-Ser-Phe-Ser-Morpholide), for which the inhibition was found to be 94%.
The value for `C[C@H](NC(=O)[C@@H](NC(=O)c1ccc(-c2ccccc2)cc1)[C@@H](C)O)C(=O)N[C@@H](CCC(=O)O)C(=O)NN` was 89%; that for `C[C@H](NC(=O)c1coc(-c2ccccc2)n1)C(=O)NCC(=O)N[C@@H](Cc1ccc(O)cc1)C(=O)Nc1ccc(F)cc1F` was 83%.
With `CCCCCCCCCCC(=O)N[C@@H](Cc1ccc(O)cc1)C(=O)N[C@@H](Cc1c[nH]cn1)C(=O)N[C@@H](Cc1ccc(O)cc1)C(=O)NOC(C)(C)C`, the inhibition turned out to be 79%.
For the compound `O=C(CNC(=O)c1csc(C2CCNCC2)n1)N[C@@H](Cc1ccccc1)C(=O)N[C@@H](Cc1c[nH]cn1)C(=O)O`, the inhibition was determined as 124%.
Consider `CC(C)C[C@H](NC(=O)[C@H](COC(C)(C)C)NC(=O)[C@H](Cc1ccccc1)NC(=O)c1ccc(-c2ccccc2)cc1)C(=O)OCCCl`, for which the inhibition is 87%.
For the compound `O=C(/C=C/c1ccc(F)cc1)N[C@@H](CO)C(=O)N[C@@H](Cc1ccccc1)C(=O)N[C@@H](CO)C(=O)Nc1ccc(F)c(Cl)c1`, the inhibition came out at 89%.
Consider `CC(C)C[C@H](NC(=O)[C@@H]1CCCN1C(=O)/C=C/c1ccccc1)C(=O)N[C@@H](Cc1ccccc1)C(=O)NC1CCCCC1`, for which the inhibition was found to be 82%.
Regarding `C[C@H](NC(=O)[C@@H](NC(=O)c1ccc(-c2ccccc2)cc1)[C@@H](C)O)C(=O)N[C@@H](CCC(=O)O)C(N)=O`, the inhibition was found to be 82%.
`CCCCOC(=O)[C@H](Cc1ccc(O)cc1)NC(=O)CNC(=O)[C@H](Cc1ccc(O)cc1)NC(=O)c1ccc(F)cc1`: the inhibition amounted to 76%.
For the compound `CCCCCCCCCCCCCCCC(=O)N[C@@H](Cc1ccc(O)cc1)C(=O)N[C@@H](Cc1ccc(O)cc1)C(=O)N[C@@H](Cc1ccc(O)cc1)C(=O)NCCCn1ccnc1`, the inhibition came to 85%.
Take `CON(C)C(=O)[C@H](CC(C)C)NC(=O)[C@H](COC(C)(C)C)NC(=O)[C@H](Cc1ccccc1)NC(=O)/C=C/c1ccc(F)cc1`: the inhibition was 94%.
In the case of `O=C(CNC(=O)[C@H](Cc1c[nH]cn1)NC(=O)OCc1ccccc1)N[C@@H](Cc1ccc(O)cc1)C(=O)NCC(O)CO` (some centres undefined), the inhibition was 74%.
Take `CCCCCCCCCCCOc1ccc(C(=O)N[C@@H](Cc2ccc(O)cc2)C(=O)N[C@@H](Cc2ccc(O)cc2)C(=O)N[C@@H](Cc2ccc(O)cc2)C(N)=O)cc1`: the inhibition amounted to 103%.
As to `O=C(CNC(=O)[C@H](Cc1ccc(O)cc1)NC(=O)c1ccc(F)cc1)N[C@@H](Cc1ccc(O)cc1)C(=O)Nc1ccccc1`, the inhibition is 97%.
Turning to `CCCCCCCCCCC(=O)N[C@@H](Cc1c[nH]cn1)C(=O)N[C@@H](Cc1cnc[nH]1)C(=O)N[C@@H](Cc1ccc(O)cc1)C(=O)NCC(O)CO` (some centres undefined), the inhibition is 65%.
In the case of `CCCCCCCCCCC(=O)N[C@@H](Cc1c[nH]cn1)C(=O)N[C@@H](Cc1c[nH]cn1)C(=O)N[C@@H](CO)C(=O)OC` (Undecanoyl-His-His-Ser-OMe), the inhibition amounted to 77%.
As for `Cc1ccc(C(=O)OC[C@H](NC(=O)CNC(=O)[C@H](COC(=O)c2ccc(C)nc2)NC(=O)c2coc(-c3ccccc3)n2)C(=O)O)cn1`, the inhibition stood at 100%.
In the case of `O=C(CNC(=O)c1coc(-c2ccccc2)n1)N[C@@H](Cc1cn(C(c2ccccc2)(c2ccccc2)c2ccccc2)cn1)C(=O)N[C@@H](Cc1ccccc1)C(=O)O`, the inhibition turned out to be 77%.
The value for `CCCCCCCCCCOc1ccc(C(=O)N[C@@H](Cc2c[nH]cn2)C(=O)N[C@@H](Cc2c[nH]cn2)C(=O)N[C@@H](CO)C(=O)NCCCn2ccnc2)cc1` was 52%; that for `CCCCCCCCCCCOc1ccc(C(=O)N[C@@H](Cc2c[nH]cn2)C(=O)N[C@@H](Cc2ccc(O)cc2)C(=O)N[C@@H](Cc2ccccc2)C(=O)OCCN)cc1` was 74%.
Consider `CC(=O)Nc1cc(C(=O)N2CCC[C@H]2C(=O)N[C@@H](C(=O)N[C@@H](CCC(=O)O)C(N)=O)C(C)C)ccc1[N+](=O)[O-]`, for which the inhibition turned out to be 111%.
As for `CCCCCCCCCCCCCC(=O)N[C@@H](Cc1ccc(O)cc1)C(=O)N[C@@H](Cc1ccc(O)cc1)C(=O)N[C@@H](Cc1ccc(O)cc1)C(=O)Nc1ccc(N2CCOCC2)cc1`, the inhibition was found to be 94%.
For `COC(=O)COC(=O)[C@H](Cc1ccccc1)N(C)C(=O)[C@H](Cc1ccc(OC)cc1)N(C)C(=O)[C@@H](Cc1ccc(O)cc1)NC(=O)CCc1ccccc1`, the inhibition is 88%.
As for `COC(=O)[C@H](Cc1ccc(O)cc1)NC(=O)CNC(=O)[C@H](C)NC(=O)/C=C/c1ccc(F)cc1`, the inhibition came out at 79%.
To `NCCOC(=O)[C@H](Cc1ccc(O)cc1)NC(=O)[C@H](Cc1ccc(O)cc1)NC(=O)[C@H](Cc1ccc(O)cc1)NC(=O)c1ccc(F)cc1F` belongs 97%.
`O=C(N[C@@H](Cc1ccc(O)cc1)C(=O)N[C@@H](Cc1ccc(O)cc1)C(=O)N[C@@H](Cc1ccc(O)cc1)C(=O)OCCCn1ccnc1)c1ccc(F)cc1F`: the inhibition was 96%.
For the compound `COC(=O)[C@H](CO)NC(=O)[C@H](Cc1ccccc1)NC(=O)[C@H](CO)NC(=O)CCc1ccccc1` (Hydrocinnamoyl-Ser-Phe-Ser-OMe), the inhibition worked out at 90%.
Take `CCCCCCCCCCC(=O)N[C@@H](Cc1c[nH]cn1)C(=O)N[C@@H](Cc1ccccc1)C(=O)N[C@@H](Cc1ccc(O)cc1)C(=O)NOC(C)(C)C`: the inhibition was 76%.
Take `C=CCOC(=O)[C@H](CO)NC(=O)CNC(=O)[C@H](Cc1ccccc1)NC(=O)c1coc(-c2ccccc2)n1`: the inhibition came to 109%.
For the compound `NC(=O)CC[C@H](NC(=O)[C@H](Cc1ccccc1)NC(=O)[C@H](CO)NC(=O)CCc1ccccc1)C(=O)Nc1ccc([N+](=O)[O-])cc1` (Hydrocinnamoyl-Ser-Phe-Gln-pNA), the inhibition stood at 93%.
Consider `O=C(CCc1ccccc1)N[C@@H](CO)C(=O)N[C@@H](Cc1ccccc1)C(=O)N[C@@H](CO)C(=O)Nc1ccc(N2CCOCC2)cc1`, for which the inhibition was 95%.
As for `CCC(C)OC(=O)[C@H](CCC(N)=O)NC(=O)[C@H](Cc1ccccc1)NC(=O)[C@@H](NC(=O)/C=C/c1ccccc1)[C@@H](C)O` (some centres undefined), the inhibition is 87%.
As to `CC(C)C[C@H](NC(=O)/C=C/c1ccccc1)C(=O)N[C@@H](Cc1ccccc1)C(=O)N[C@@H](Cc1ccccc1)C(=O)O`, the inhibition is 75%.
